High-throughput results from PubChem BioAssay.
Only some compounds are listed: those with a hit (about 5.1% of all), similar ones and a draw of the others.
BAP1 block = blocks human BAP1 ubiquitin-AMC hydrolysis | recombinant BAP1, Ub-AMC hydrolysis fluorescence kinetic; stronger effect = lower value | calls only at 20 µM | 72,000 tested, 0.48% active | AID 436;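 active means activity remaining at or below 50% of control, provided the compound also passes the data quality filters; inactive means the rest, including low values that fail the filters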
ERa coact pot = ER-alpha (human) coactivator binding potentiation; coactivator binding (% of control), % at 25.6 µM; 86,000 tested, 1.3% active; P03372; TR-FRET ERalpha-LBD/SRC-Cy5 coactivator binding, 2 h; 100 = basal binding, no effect; in the data active means activity above about 200%;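 further: binding measured in presence of low estradiol as agonist stimulus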
RORa activator = activators of human nuclear receptor RORA. P35398. CHO-K1 Gal4-RORA LBD luciferase reporter, luminescence; percent increase over mock-subtracted basal signal. activation, % at 10 µM. 65,000 tested, 1.5% active. AID 560;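 active means activation above the mean of all tested compounds plus 3 SD, cut at about 49% in these data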
ERa SRC1 inh = blocks coactivator binding to human estrogen receptor alpha; inhibition, % at 25.6 µM; P03372; TR-FRET ER-alpha LBD / SRC-1 peptide, estradiol-bound; AID 629; 86,000 tested, 1.7% active; in the data active means inhibition above about 50%
ERb coact inh = blocks coactivator binding to human estrogen receptor beta; inhibition, % at 25.6 µM; AID 633; Q92731; TR-FRET ER-beta LBD / SRC1-Cy5 peptide binding; receptor agonist-loaded with 1 µM estradiol; 86,000 tested, 1.3% active;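 active means compounds whose percent inhibition of the receptor-coactivator binding signal exceeds about 50% in the single-dose screen, limit read from the data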
SF-1 act = SF-1 (human) activation | Q13285 | CHO-K1 Gal4-SF-1 LBD luciferase reporter; % increase over DMSO SF-1-specific signal | 65,000 tested, 1.9% active | AID 522 | activation, % at 10 µM;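 active means activation above the mean activation of all tested compounds plus 3 SD, cut at about 50% in these data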
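Material: Transient Gal4-SF-1 LBD reporter, CHO-K1 | Input: 4,000 cells/well | Dosing: One dose, 10 µM compound, 1% DMSO | Incubation: 20 h compound treatment, 37 °C | Detection: SteadyLite luciferase luminescence | Evaluation: Percent activation relative to DMSO median and mock-transfected background | Benchmarks: DMSO-treated SF-1-transfected cells as negative, DMSO-treated mock-transfected cells lacking SF-1 as background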
Numbers stand for hits; [ ] = dose if it differs, or a comment.

Results for COc1cc(C(=O)Nc2cc(-c3nc4cc(C)cc(C)c4o3)ccc2C)cc(OC)c1OC ?
BAP1 block: inactive

How did Clc1ccc(-c2nnc(-c3ccco3)o2)cc1 do in these assays?
BAP1 block: inactive; ERa coact pot: inactive; RORa activator: 50; ERa SRC1 inh: inactive; ERb coact inh: inactive; SF-1 act: inactive

What do the screens show for `O=C(O)c1ccccc1NS(=O)(=O)c1ccc2c3c(cccc13)C(=O)N2`?
BAP1 block: inactive; RORa activator: inactive; SF-1 act: inactive

Results for COc1ccc(C2NC(=O)NC(C)=C2C(=O)OC2CCC(C)CC2)c(OC)c1 (configuration not stated) ?
BAP1 block: inactive

What do the screens show for `CCOC(=O)Cn1cc(-c2ccc([N+](=O)[O-])cc2)nc1SCc1ccccc1`?
BAP1 block: inactive

How did COC(=O)c1ccc(Oc2nc(C(N)=O)cc(-c3ccccc3)n2)cc1 do in these assays?
ERa coact pot: 264[fluorescence artefact?]; ERa SRC1 inh: inactive; ERb coact inh: inactive

How did O=C(NCc1ccco1)c1cc2ccccc2c(=O)o1 do in these assays?
BAP1 block: inactive; ERa coact pot: inactive; RORa activator: inactive; ERa SRC1 inh: 57.1; ERb coact inh: inactive; SF-1 act: inactive

What do the screens show for `CCNC(=O)NC(=O)COC(=O)c1ccccc1SCC(=O)NC(=O)NCC`?
BAP1 block: inactive; ERa coact pot: inactive; RORa activator: inactive; ERa SRC1 inh: inactive; ERb coact inh: inactive; SF-1 act: 69

What do the screens show for `CN=C1SC(CC(=O)Nc2ccc(C(C)=O)cc2)C(=O)N1C` (configuration not stated)?
ERa coact pot: inactive; ERa SRC1 inh: 79; ERb coact inh: 71

Results for Nc1ccc2nc(-c3cc(Cl)c(N)c(Cl)c3)[nH]c2c1 ?
ERa coact pot: inactive; ERa SRC1 inh: 95.4[fluorescence artefact?]; ERb coact inh: inactive

Results for CCCC(=O)NC(C)c1nc2ccccc2n1CC (configuration not stated) ?
BAP1 block: inactive; ERa coact pot: inactive; RORa activator: inactive; ERa SRC1 inh: 82[fluorescence artefact?]; ERb coact inh: inactive; SF-1 act: inactive

What do the screens show for `Cn1c(C(=O)NCc2cccs2)cc2c(=O)n(C)c3ccccc3c21`?
BAP1 block: inactive; ERa coact pot: 512.8[fluorescence artefact?]; RORa activator: inactive; ERa SRC1 inh: inactive; ERb coact inh: inactive; SF-1 act: inactive

What do the screens show for `Cn1c(SCC(=O)Nc2sccc2C#N)nnc1-c1ccccc1`?
ERa coact pot: inactive; ERa SRC1 inh: 53; ERb coact inh: inactive

Results for CCc1cc2c(=O)c(-c3ccc(OC(C)C)cc3)coc2cc1OC(C)=O ?
BAP1 block: inactive

What do the screens show for `O=C(CSc1nc2ccccc2c(=O)[nH]1)c1ccc(O)c(O)c1`?
BAP1 block: inactive; ERa coact pot: inactive; RORa activator: inactive; ERa SRC1 inh: 59[fluorescence artefact?]; ERb coact inh: 66; SF-1 act: inactive

What do the screens show for `Cc1ccc(NC(=O)c2c(O)c3ccccc3n(C)c2=O)nc1`?
ERa coact pot: inactive; RORa activator: inactive; ERa SRC1 inh: inactive; ERb coact inh: inactive; SF-1 act: inactive

How did CCN(CC)S(=O)(=O)c1cc(C(=O)Nc2ccccc2OC)ccc1C do in these assays?
BAP1 block: inactive

Results for Cc1cc(C)n(-c2nc(N(c3ccccc3)c3ccccc3)nc(-n3nc(C)cc3C)n2)n1 ?
ERa coact pot: inactive; ERa SRC1 inh: inactive; ERb coact inh: inactive

What do the screens show for `COc1ccc(-n2nc(C(=O)NCc3ccco3)c3c4ccccc4n(C)c3c2=O)cc1`?
ERa coact pot: 329[fluorescence artefact?]; RORa activator: inactive; ERa SRC1 inh: inactive; ERb coact inh: inactive; SF-1 act: inactive

Results for CC1CCN(CCCNC(=O)c2coc3nc4ccccc4nc23)CC1 ?
BAP1 block: inactive; ERa coact pot: inactive; RORa activator: inactive; ERa SRC1 inh: inactive; ERb coact inh: inactive; SF-1 act: inactive

What do the screens show for `Nc1c(C(=O)NCC2CCCO2)c2nc3ccccc3nc2n1/N=C/c1ccncc1` (configuration not stated)?
BAP1 block: inactive; ERa coact pot: 314[fluorescence artefact?]; RORa activator: inactive; ERa SRC1 inh: inactive; ERb coact inh: inactive; SF-1 act: inactive
